The list is not random: actives were taken first. Their share in the collection is about 2.1%.
APJ antag: antagonists of human APJ apelin receptor. actives 0.32% (n = 330,000). AID 2521. inhibition, % at 20 µM. CHO-K1 APJ beta-arrestin complementation, luminescence;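 active = inhibition above about 40% at 20 µM, limit read from the data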;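 also: cells challenged with 10 nM apelin-13 agonist together with compound; plate controls were apelin-13 plus DMSO wells for no effect and DMSO wells lacking apelin-13 for full effect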
EBI2 antag: blocks human EBI2 receptor beta-arrestin signaling. P32249. EBI2 beta-arrestin recruitment, luminescence, 7a,25-OHC stimulated. inhibition, % at 5 µM. actives 0.81% (n = 360,000). AID 651636; in the data active = inhibition above about 38%;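 also: enzyme fragment complementation signal reports receptor beta-arrestin coupling in cells; 0% = agonist plus DMSO wells and 100% = wells without agonist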
CCR6 antag: CCR6 (human) receptor antagonism; P51684; CHO-K1 CCR6 PathHunter beta-arrestin, luminescence, CCL20-stimulated; inhibition, % at 20 µM; actives 0.49% (n = 340,000); AID 493098;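 active = compounds whose inhibition of the agonist-driven luminescence signal at 20 µM reaches about 50%, limit read from the data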;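 also: cells stimulated with CCL20 at 14 nM final; plate controls were DMSO with CCL20 for no effect and DMSO without agonist for full effect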
m5-HT2A agonist: agonists of mouse serotonin 5-HT2A receptor (HTR2A) | CHO-K1 mHTR2A beta-arrestin complementation, luminescence; percent of 30 µM serotonin response | activation, % at 7.6 µM | actives 0.66% (n = 360,000);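 active = activation above a run cutoff, the mean activation of all tested compounds plus 3 SD, cut at about 14% in these data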;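 also: 0% = plate median of compound wells and 100% = 30 µM serotonin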
Target sequence (P35363 whole entry, looked up): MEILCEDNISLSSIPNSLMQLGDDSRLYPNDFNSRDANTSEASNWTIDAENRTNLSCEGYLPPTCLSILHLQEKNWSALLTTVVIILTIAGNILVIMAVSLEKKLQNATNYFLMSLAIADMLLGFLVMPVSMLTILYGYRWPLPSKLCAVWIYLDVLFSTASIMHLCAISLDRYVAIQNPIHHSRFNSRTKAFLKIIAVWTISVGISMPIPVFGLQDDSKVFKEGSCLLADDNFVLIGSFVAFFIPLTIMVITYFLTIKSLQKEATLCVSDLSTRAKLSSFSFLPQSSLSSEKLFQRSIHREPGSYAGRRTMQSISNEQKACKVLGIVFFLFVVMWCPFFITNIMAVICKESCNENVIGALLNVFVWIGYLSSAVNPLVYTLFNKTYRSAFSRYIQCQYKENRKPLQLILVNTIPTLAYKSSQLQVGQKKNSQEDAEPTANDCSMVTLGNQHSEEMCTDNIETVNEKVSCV
APJ agonist: agonists of human APJ apelin receptor. P35414. CHO-K1 APJ PathHunter beta-arrestin, luminescence; 0% DMSO wells, 100% apelin. activation, % at 20 µM. actives 0.11% (n = 330,000);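 active = activation more than six SD over the plate average, tested at 20 µM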;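 also: 0% = DMSO alone and 100% = apelin-13 at 10 nM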
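Assay system: engineered CHO-K1 APJ arrestin reporter cells; Amount: 1000 CHO-K1 reporter cells seeded per well; Dosing: one dose, 20 µM compound, 1% DMSO; Times: compound stimulation 90 min at 25 °C, detection 60 min; Measured by: luminescent beta-gal fragment complementation, chemiluminescent substrate; Read-out: APJ–arrestin association signal; Controls: DMSO vs Apelin-13 10 nM.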
CXCR6 block: CXCR6 (human) receptor inhibition | O00574 | CHO-K1 PathHunter CXCR6 beta-arrestin, luminescence | inhibition, % at 20 µM | actives 0.36% (n = 360,000) | AID 602244; in the data active = inhibition above about 34%, passing the limit was not always enough;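 also: antagonist mode with CXCL16 agonist at 10 nM final; 0% = 10 nM CXCL16 with DMSO and 100% = unstimulated wells without agonist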
Starred values were filed as active, the others as inactive; x = not tested or not shown.

SMILES	APJ antag	EBI2 antag	CCR6 antag	m5-HT2A agonist	APJ agonist	CXCR6 block
O=C(NCCc1ccccc1)C1Cc2c(-c3ccc4c(c3)OCO4)ccnc2O1 (stereo unspecified)	x	0	x	-6	x	8
Cc1ccc(S(=O)(=O)N2C3CCCCC3O[C@H]2CC(=O)Oc2ccccc2)cc1 (stereo partly specified)	x	30	x	-2	x	x
C=CCOc1ccccc1C(=O)/C=C1/C(=O)Nc2ccccc21	18	53*	45	6	3	12
COc1ccc2cc3cc(C(=O)Nc4ccccc4N4CCN(C)CC4)oc3nc2c1	2	0	-2	16*	-6	-2
Fc1ccc(NC(=S)Nc2ccc3nccnc3c2)cc1	-73	-9	-3	1	2	-22
O=C(NCCCNc1ccc(C(F)(F)F)cc1[N+](=O)[O-])c1cc(F)c(F)cc1Cl	14	5	24	1	-4	7
CC(=NNc1nc2ccccc2s1)c1ccncn1	x	55*	54*	-1	x	45*
CCC(=O)N1CCCC(C)(C(=O)Nc2ccc(OC)c(F)c2)C1 (stereo unspecified)	x	-3	x	-2	x	0
C/C(=N\Nc1cc(C)nc(-c2ccccc2)n1)c1cccc([N+](=O)[O-])c1	-1	21	4	3	-4	-4
COc1ccccc1NC(=O)COc1ccc(/C=N/NC(=O)CSCc2ccc(Cl)cc2)cc1	64*	15	2	7	-4	6
C/C(=N\NC(=O)COc1ccc(C(C)(C)C)cc1)c1ccccc1	-1	0	-13	-10	-4	2
COc1ccc(S(=O)(=O)N2CCNC(=O)CC2)cc1	-6	11	12	1	2	0
COc1cc(Cc2cc(OC)c(O)c(OC)c2)cc(OC)c1O	x	-28	x	-4	x	-4
COc1ccc(/C=C\C(=O)O[C@@H]2C(O)C(O[C@@H]3OC(C)[C@H](O[C@@H]4OCC(O[C@H]5O[C@H](CO)[C@@H](O)C(O)C5O)C(O)C4O)C(O)C3O)[C@H](OC(=O)[C@]34CCC(C)(C)C[C@@H]3C3=CCC5[C@@]6(C)CC(O)C(O[C@@H]7OC(CO)C(O)[C@H](O)[C@H]7O)[C@@](C)(C(=O)O)C6CC[C@@]5(C)[C@]3(CO)CC4)O[C@H]2C)cc1 (stereo partly specified)	-12	-8	-14	16*	0	-11
COc1cccc(CN2CCNC(=O)C2CC(=O)NC2CCCC2)c1OC (stereo unspecified)	8	-5	2	1	3	-6
O=C(NC(c1ccc(Cl)cc1)c1cc(Cl)c2cccnc2c1O)c1cccnc1 (stereo unspecified)	x	65*	35	-5	x	12
Cc1cc(C)c(S(=O)(=O)ON2C(=O)c3ccccc3C2=O)cc1C	1	-1	67*	2	-4	13
CS(=O)(=O)N1CC(C(=O)NC2CCCC2)Oc2ccc(Cl)cc21 (stereo unspecified)	1	-6	5	3	-2	-4
Cc1nn(-c2ccccn2)c2c1C(c1ccccc1Cl)C1=C(N2)c2ccccc2C1=O (stereo unspecified)	19	-4	79*	1	-2	26
Cc1nc(Nc2ncc3c(n2)CC(C)(C)CC3=O)nc2ccccc12	x	5	15	1	x	4
COc1cccc(CN2CCNC(=O)C2CC(=O)O)c1OC (stereo unspecified)	2	-9	-7	14*	-3	1
COC(=O)C1=C(C)N(Cc2ccc(C)cc2)C(=O)/C1=C\c1ccc(O)c(OC)c1	14	7	34	2	-1	36*
N#C/C(=C(/O)c1ccc([N+](=O)[O-])s1)c1nc2ccccc2[nH]1	18	20	63*	-2	1	33
OCCc1ccc(-c2ccc(Cl)cc2)o1	4	-7	-6	-2	1	-10
CCc1nnc(NC(=O)CCC(=O)N2CCN(Cc3ccc(Cl)cc3)CC2)s1	16	-13	3	0	-2	0
